Values joined by “and” are separate entries in the source; they are usually repeats but may differ in a detail not shown here. Identical values can stand only once.

The first data set has as its system THP-1. Nature of the data set: Inhibitory activity against TNF-alpha production using lipopolysaccharide (LPS) stimulated human monocytic cells (THP-1); NA: Not active. The format is functional, cell-based.
Settings: not given
In outline: (§1)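 THP-1 human monocytic cells (2.0 × 10^5/well), in duplicate cultures, preincubated 15 min with or without inhibitor at various concentrations, then stimulated with LPS 2 μg/mL. TNF-α released measured by ELISA 4 h after stimulation; cell viability after the 4 h incubation checked by MTS assay. Standard deviation typically ±30% of the mean or less.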
As for `CCOCn1nnc(-c2ccc(F)cc2)c1-c1ccncc1`, the IC50 (usually the midpoint of a concentration-inhibition curve) was “Not Active”.

Test system in the next data set: not listed separately
Nature of the data set: Half life period was determined. The format is ADME, organism-based. Particulars: rat, in vivo.
On to `CCOCn1nnc(-c2ccc(F)cc2)c1-c1ccnc(Oc2cccc(NC(C)=O)c2)n1`, for which the half-life (as a rule, the time needed for the level to fall by half in the phase considered) is 2.2 h.

The test system of another data set is THP-1. Nature of the data set: Inhibitory activity against TNF-alpha production using lipopolysaccharide stimulated human monocytic cells. Particulars: Homo sapiens, THP-1. The class given is functional, cell-based. A digest of the protocol:
as §1
For `CCOCn1nnc(-c2ccnc(Oc3cccc(NC(C)=O)c3)n2)c1-c1ccc(F)cc1`, the half-maximal inhibitory concentration (IC50) came to 189 nM. The compound `COCCn1nc(-c2ccncc2)c(-c2ccc(F)cc2)n1` returned an IC50 of 3760 nM. `CCOCn1nnc(-c2ccc(F)cc2)c1-c1ccnc(N[C@H](C)c2ccccc2)n1` registered an IC50 of 46 nM. In the case of `Fc1ccc(-c2[nH]nnc2-c2ccncc2)cc1`, the half-maximal inhibitory concentration (IC50) worked out at 12.5 nM. `CCOCn1nnc(-c2ccc(F)cc2)c1-c1ccnc(N[C@@H](C)c2ccccc2)n1` had an IC50 of 54 nM. Still for that read-out and setting: as for `O=C(Nc1ccccc1)n1nc(-c2ccncc2)c(-c2ccc(F)cc2)n1`, the figure is above 10000 nM.

In turn, `COc1ccc(S(=O)(=O)n2nc(-c3ccncc3)c(-c3ccc(F)cc3)n2)cc1` gave an IC50 of 4800 nM.

In turn, `CCOCn1nnc(-c2ccncc2)c1-c1ccc(F)cc1` yielded a 50% inhibitory concentration (IC50) of 490 nM. In the case of `CCOCn1nnc(-c2ccnc(NCc3ccccc3)n2)c1-c1ccc(F)cc1`, the IC50 was 557 nM. Regarding `COc1ccc(-n2nc(-c3ccncc3)c(-c3ccc(F)cc3)n2)cc1`, it took 1320 nM to reach half-maximal inhibition (IC50). For `CCOCn1nnc(-c2ccnc(N[C@H](C)c3ccccc3)n2)c1-c1ccc(F)cc1`, the IC50 is 1600 nM.

In turn, `CCOCn1nnc(-c2ccc(F)cc2)c1-c1ccnc(Oc2cccc(NC(C)=O)c2)n1` yielded an IC50 of 8 nM. The compound `CCOCn1nnc(-c2ccc(F)cc2)c1-c1ccnc(NCc2ccccc2)n1` had an IC50 of 100 nM. On to `CCOCn1nnc(-c2ccc(F)cc2)c1-c1ccnc(Oc2ccccc2)n1`, for which the half-inhibitory concentration (IC50) is 74 nM. As for `Fc1ccc(-c2nn(C(=S)Sc3ccccc3)nc2-c2ccncc2)cc1`, half-maximal inhibition (IC50) required 3720 nM. On the same count and under the same terms, next, `CCOCn1nnc(-c2ccnc(N[C@@H](C)c3ccccc3)n2)c1-c1ccc(F)cc1`: 306 nM; `CCOCn1nc(-c2ccc(F)cc2)c(-c2ccnc(Oc3ccccc3)n2)n1`: 4020 nM. In the case of `COc1ccc(-n2nc(-c3ccncc3)c(-c3ccc(F)cc3)n2)cc1OC`, it took 744 nM to reach half-maximal inhibition (IC50).

`COc1ccc(C(=O)n2nc(-c3ccncc3)c(-c3ccc(F)cc3)n2)cc1` returned a half-maximal inhibitory concentration (IC50) of 3300 nM.

`COCn1nc(-c2ccncc2)c(-c2ccc(F)cc2)n1` gave an IC50 of 7590 nM. `CN(C(=O)n1nc(-c2ccncc2)c(-c2ccc(F)cc2)n1)c1ccccc1` returned an IC50 of 1920 nM. Turning to `CCOC(=O)n1nc(-c2ccncc2)c(-c2ccc(F)cc2)n1`, half-maximal inhibition (IC50) required 3830 nM. `C[S+]([O-])c1ccc(-c2nc(-c3ccc(F)cc3)c(-c3ccncc3)[nH]2)cc1` (centres undefined) [SB-203580] gave a concentration for half-maximal inhibition (IC50) of 72 nM.

Staying with this data set, now noted: thp-1.
On to `CCOCn1nnc(-c2ccnc(Oc3ccccc3)n2)c1-c1ccc(F)cc1`, for which the 50% inhibitory concentration (IC50) was 611 nM and 164 nM. Consider `CCOCn1nc(-c2ccncc2)c(-c2ccc(F)cc2)n1`, for which the IC50 stood at 490 nM.

Test system in the next data set: not listed separately
Nature of the data set: Clearance was determined. The class given is ADME, organism-based. The conditions noted are these: rat, in vivo.
With `CCOCn1nnc(-c2ccc(F)cc2)c1-c1ccnc(Oc2cccc(NC(C)=O)c2)n1`, the clearance (in general, the rate of elimination divided by the concentration) was determined as 36.5 mL/min/kg.

Test system in another data set: not listed separately
Nature of the data set: Oral bioavailability in the rat was determined. The format is ADME, organism-based. The conditions noted are these: in vivo.
Turning to `CCOCn1nnc(-c2ccc(F)cc2)c1-c1ccnc(Oc2cccc(NC(C)=O)c2)n1`, the bioavailability (in general, dose-corrected exposure relative to a reference, in per cent) was 56%.
